Assay results pooled from the literature.
Medium: plasma
Route: oral

| SMILES | species | dose | notes | AUC(0-inf) [ng·h/mL] |
| --- | --- | --- | --- | --- |
| CC(C)n1cc(C#N)c2cc(-n3cc(C(=O)O)cn3)ccc21 | human | 25 mg | single dose, fasted, healthy volunteers | 5190 |
| Cn1cc(-c2ccc(S(=O)(=O)[C@@H]3C[C@@H](C(=O)NC4(C#N)CC4)N(C(=O)C4(C(F)(F)F)CC4)C3)c(C(F)(F)F)c2)cn1 | human | 30 mg | single dose, fasted, healthy volunteers | 3240 |
| C[C@@]1(c2cc(NC(=O)c3ccc(C#N)cn3)ccc2F)C=CSC(N)=N1 | human | 90 mg | single dose | 8950 |
| CO[C@H]1CC[C@H](N2C(=O)CNc3ncc(-c4ccc(C(C)(C)O)nc4)nc32)CC1 | human | 7.5 mg | patients | 353 |
| COc1ccc([C@@H]2CN(C(=O)[C@@H](O)CO)C[C@@]2(C)[C@@H](C)O)cc1OC1CN(c2ccc(C)cn2)C1 | human | 40 mg | single dose, healthy volunteers | 9000 |
| CC(C)(O)c1ccccc1-c1ccc2[nH]c(/C=C/c3ccc(C(F)(F)F)cc3)nc2c1 | male human | 5 mg | single dose, fasted | 876 |
| CC(C)(Sc1ccncc1-c1ccc(C#N)c2ccccc12)C(=O)O | male human | 20 mg | single dose, fed, healthy volunteers | 415 |
| CCc1nc2c(C)cc(N3CCN(CC(=O)N4CC(O)C4)CC3)cn2c1N(C)c1nc(-c2ccc(F)cc2)c(C#N)s1 | human | 600 mg | single dose, fasted, healthy volunteers | 36600 |
